# Bioassay records from PubChem.
# LMPTP block = LMPTP (human) inhibition; P24666; recombinant LMPTP-A, OMFP fluorogenic substrate, fluorescence intensity; inhibition, % at 20 µM; 0.22% of 360,000 active; AID 651560;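 active means compounds that cut the enzyme signal by at least half of the control window in the single-dose screen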;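 further: plate controls were DMSO wells with enzyme plus substrate for no effect and substrate without enzyme for full effect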
#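 Buffer or medium: Bis-Tris pH 6.0, DTT, detergent; Assay system: LMPTP-A enzyme; Quantity: 0.625 nM enzyme; Detection: endpoint fluorescence intensity; Times: 50 min dark incubation at room temperature; Controls: substrate-only low control, DMSO enzyme-plus-substrate high control; Doses: single 20 µM dose; Read-out: percent inhibition versus substrate-only and uninhibited controls; Reagent: 400 µM OMFP.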
# Scp-1 inhibitor = blocks human Scp-1 phosphatase activity | AID 493091 | Q9GZU7 | Recombinant Scp1, phosphopeptide, malachite green phosphate absorbance | 0.88% of 340,000 active | inhibition, % at 20 µM;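 active means inhibition above about 50% at 20 µM, limit read from the data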;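 further: plate controls were DMSO wells with enzyme for no effect and wells lacking enzyme for full effect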
# Target sequence (Q9GZU7 76-261 limits assumed): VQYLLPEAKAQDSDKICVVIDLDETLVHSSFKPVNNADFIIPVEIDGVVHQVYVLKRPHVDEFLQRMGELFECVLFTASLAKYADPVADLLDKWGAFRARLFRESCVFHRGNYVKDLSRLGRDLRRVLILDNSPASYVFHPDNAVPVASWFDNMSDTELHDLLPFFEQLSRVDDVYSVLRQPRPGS
#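 Assay system: SCP-1 catalytic fragment, aa 76-261 | Buffer or medium: Tris acetate buffer pH 5.5 with MgCl2 and Tween-20 | Compound: One concentration, 20 µM, with 1.0% DMSO | Also added: Phospho 17-mer peptide substrate | Signal: Absorbance at 630 nm | Incubation: 45 min enzyme reaction at room temperature | Measure: % inhibition of SCP-1 phosphate liberation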
# DNMT1 block = inhibitors of human DNMT1. DNMT1 molecular beacon, Hinp1I cleavage, fluorescence. 0.83% of 360,000 active. inhibition (reported as % activation of signal), % at 10 µM; in the data active means inhibition above about 50%
# GRK2 inh = blocks RNA aptamer binding to human GRK2; P25098; bead flow cytometry, FAM-aptamer displacement from GRK2; inhibition of aptamer binding, % at 10 µM; 0.59% of 330,000 active;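 active means inhibition of aptamer binding above 40%, roughly 3 SD of noise, on plates passing a quality check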;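 further: median bead fluorescence of bound FAM aptamer so fluorescent compounds give negative values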
# STEP block = inhibitors of human striatal-enriched phosphatase STEP; 0.25% of 360,000 active; inhibition, % at 20 µM; AID 588621; recombinant STEP, OMFP fluorogenic substrate, fluorescence;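 active means inhibition at 20 µM, scaled per plate between control wells, above about 37%, limit read from the data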;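 further: 0% = DMSO with enzyme and substrate and 100% = substrate only without enzyme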
# Target sequence (P54829 whole entry, looked up): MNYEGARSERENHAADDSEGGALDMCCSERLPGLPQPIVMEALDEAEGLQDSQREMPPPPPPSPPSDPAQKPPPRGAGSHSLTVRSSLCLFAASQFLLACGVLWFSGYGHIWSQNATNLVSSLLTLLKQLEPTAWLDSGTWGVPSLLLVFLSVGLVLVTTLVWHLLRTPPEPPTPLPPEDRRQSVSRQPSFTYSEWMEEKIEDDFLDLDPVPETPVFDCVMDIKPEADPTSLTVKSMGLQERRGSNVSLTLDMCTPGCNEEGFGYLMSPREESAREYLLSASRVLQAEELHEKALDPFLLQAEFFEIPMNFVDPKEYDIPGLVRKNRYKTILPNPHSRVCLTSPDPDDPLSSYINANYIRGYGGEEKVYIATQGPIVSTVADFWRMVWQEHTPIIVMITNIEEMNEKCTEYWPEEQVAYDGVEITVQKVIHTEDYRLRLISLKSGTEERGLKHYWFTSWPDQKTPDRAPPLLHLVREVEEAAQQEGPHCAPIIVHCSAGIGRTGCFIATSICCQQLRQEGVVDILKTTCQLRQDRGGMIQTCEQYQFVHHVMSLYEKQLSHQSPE
#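 System: isolated STEP enzyme; schedule: 20 min enzyme reaction at room temperature, protected from light; medium: Bis-Tris buffer pH 6.0, 2.5 mM DTT, 0.005% Tween 20; signal: fluorescence, 480/540 nm; dosing: single compound dose of 20 µM, 1% DMSO final; also added: OMFP substrate, 25 µM final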
# SUMO1 PPI mod = alters human SUMO1 binding to SIM partners. P63165. SUMO1 binding to a labelled peptide, TR-FRET, 1 h. inhibition, % at 20 µM. 0.33% of 360,000 active; in the data active means inhibition above about 37%
# GRK2 inh confirm = confirmation of human GRK2 inhibitors displacing RNA aptamer; 4% of 2,000 active; bead-bound GRK2, FAM-aptamer displacement, flow cytometry; aptamer displacement, % at 10 µM; shares compounds with GRK2 inh;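 active means aptamer displacement above 40%, near three times the noise of non-fluorescent compounds, on plates passing quality checks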;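 further: negative values mostly reflect intrinsic compound fluorescence rather than true enhancement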
# Aptamer quench = quenches fluorescent RNA aptamer, GRK2 hit artifact; shares compounds with GRK2 inh; Fluorescent RNA aptamer beads, quenching, flow cytometry; hits give high values; fluorescence change (kMESF span), kMESF (concentration not given with the values); 110 tested, under 10 active;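 active means compounds whose bead fluorescence drops by more than 37 kMESF across the dose range, marking them as dye quenchers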
# FAM quench CP1 = aptamer fluorescence quenching in GRK2 counter-screen | shares compounds with GRK2 inh | Carboxyfluorescein RNA aptamer on beads, flow cytometry quenching; hits give low values | fluorescence response (% of DMSO), % at 10 µM | 2,000 tested, under 10 active;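 active means compounds that quench the bead-bound fluorescent RNA probe, cutting fluorescence to under half of the solvent control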;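 further: counterscreen run without GRK2 so only probe quenching by compound is measured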
# GRK2 confirm 2 = human GRK2 inhibition confirmation, cherry pick 2. shares compounds with GRK2 inh. inhibition of aptamer binding, % at 10 µM. bead-bound GRK2, FAM-aptamer displacement, flow cytometry. 360 tested, under 10 active;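 active means inhibition of aptamer binding above 40%, about triple the noise seen with nonglowing compounds, on plates passing quality control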;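 further: negative values mostly come from compounds that fluoresce themselves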
# FAM quench SP = aptamer fluorescence quenching in GRK2 counter-screen | shares compounds with GRK2 inh | carboxyfluorescein RNA aptamer beads, flow cytometry quenching; hits give low values | fluorescence response vs DMSO, % at 10 µM | 360 tested, under 10 active;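 active means response vs DMSO under 50%, meaning signal dropped by over half, treated as fluorescence quencher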;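 further: labelled aptamer on streptavidin beads without GRK2 as a quench counter-screen; 100% = bead fluorescence of DMSO wells and lower means quenching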
# An asterisk follows results filed as active; nt = no result given. Shown are actives, neighbours in structure and some others; about 2.2% of the full set was active somewhere.
SMILES,LMPTP block,Scp-1 inhibitor,DNMT1 block,GRK2 inh,STEP block,SUMO1 PPI mod,GRK2 inh confirm,FAM quench CP1,others
Cc1cccc(NC2=C(Cl)C(=O)OC2OC(C)C)c1 (stereo unspecified),-4,-1,-3,0,-2,2,nt,nt,
NC(=O)c1cc[n+](CC2=C(C(=O)O)N3C(=O)[C@@H](NC(=O)C(c4ccccc4)S(=O)(=O)[O-])[C@H]3SC2)cc1 (stereo partly specified),15,85*,98*,85*,97*,82*,99*,96,Aptamer quench=-7.8
O=C(C[n+]1ccccc1)Nc1ccc(Cl)c([N+](=O)[O-])c1,-2,-2,1,0,1,-26,nt,nt,
Cc1c(NC(=O)NC(C)N2C(=O)C3C4C=CC(C4)C3C2=O)c(=O)n(-c2ccccc2)n1C (stereo unspecified),-1,-2,1,81*,-1,0,3,101,
Cc1ccc(NC(=O)c2cc(N3C(=O)C=CC3=O)ccc2N2CCOCC2)cc1Cl,-1,4,-14,71*,-2,0,-2,101,
O=C(NCc1ccc2c(c1)OCO2)c1ccc(CSCc2ccc(Cl)cc2)o1,4,-15,-1,51*,0,3,nt,nt,GRK2 confirm 2=-22;FAM quench SP=105
COc1ccc(/C=C2\SC(=S)N(N3C(=O)CCC3=O)C2=O)cc1O,4,-12,1,1,1,-19,12,60,
O=C(Nc1ccn(CCCNCC2CCCO2)c(=O)n1)OCc1ccccc1 (stereo unspecified),-2,-14,8,nt,-2,0,nt,nt,
Cc1cc2nc(-c3ccc(C#N)cc3)c(Cc3cccc(F)c3)n2c(C)c1Br,5,nt,13,nt,3,1,nt,nt,
C=C(C)C(=O)Nc1cccc(C2=NOC3(C2)C[C@@H](C(N)=O)N(C(=O)c2ccc(Cl)cc2)C3)c1 (stereo partly specified),nt,71*,nt,97*,nt,nt,92*,99,Aptamer quench=5.2
CCC(=O)Nc1nnc(SCC(=O)Nc2ccc3c(c2)OCCO3)s1,0,-2,-2,68*,2,0,nt,nt,GRK2 confirm 2=-9;FAM quench SP=100
Cc1ccc(/C=N/n2c(-c3cccc(Cl)c3)n[nH]c2=S)o1,0,-6,-4,nt,2,-6,nt,nt,
CN(CC(=O)Nc1c(Cl)cccc1Cl)C(=O)CCc1nc2sc3c(c2c(=O)[nH]1)CCCC3,3,21,17,0,4,11,-1,94,
Cc1noc(C)c1COc1cccc(C(=O)NCc2ccccc2Cl)c1,1,-5,-1,1,-5,18,2,94,
COc1cc(NC(=O)C2CC(c3ccccc3O)=NO2)cc(OC)c1OC (stereo unspecified),-1,nt,0,nt,-1,5,nt,nt,
Cc1nc2ccccc2c(=O)n1NC(=O)c1cccc([N+](=O)[O-])c1,-1,-3,0,98*,-1,-7,-10,96,
Cc1ccc(C(=O)Nc2cccc(C(=O)NCc3ccco3)c2)cc1,-1,-1,5,0,1,-1,34,103,Aptamer quench=6.2
CN(C(=O)COC(=O)Cc1ccc(Br)cc1)c1c(N)n(Cc2ccccc2)c(=O)[nH]c1=O,1,nt,3,nt,2,-25,nt,nt,
CCOC(=O)C1=C(C)Nc2nc(SCc3cccnc3)nn2C1c1ccc(OC)cc1 (stereo unspecified),0,-8,1,55*,0,5,2,100,
COCCNC(=O)C/C(C)=N/NC(=O)C(=O)NC1CCCCC1,-1,-8,-1,57*,-2,-1,86*,101,Aptamer quench=-9.6
Cc1cccc(NC2(C(=O)O)CCCC2)c1,1,-12,-1,nt,0,-7,nt,nt,
O=C(NC1CCCC1)c1cccc(NC(=O)c2ccco2)c1,-1,2,2,4,-2,-3,2,99,
O=C(N/N=C/c1ccc2c(c1)OCO2)c1cc2ccccc2o1,-1,-1,6,6,-2,0,nt,nt,
Cc1cc2c(c(=O)n1C1CC1)C(c1cccc(Cl)c1)C(C#N)=C(N)O2 (stereo unspecified),0,-3,-1,93*,0,4,3,100,
O=C(COc1ccc(S(=O)(=O)N2CCOCC2)cc1)NCCc1ccc(Cl)cc1,-2,nt,0,nt,0,1,nt,nt,
SMILES,LMPTP block,Scp-1 inhibitor,DNMT1 block,GRK2 inh,STEP block,SUMO1 PPI mod,GRK2 inh confirm,FAM quench CP1,others
CC(C)C[C@@H](CNCC(=O)[C@H](CC(C)C)NC(=O)c1[nH]cnc1C(=O)N[C@H](CN)CC(C)C)NC(=O)c1nc[nH]c1C(=O)N[C@@H](Cc1ccccc1)C(=O)O,-7,-14,-5,nt,-4,3,nt,nt,
Cc1cc2ccccc2n1CCNC(=O)c1ccc(S(=O)(=O)N2CCCCC2)cc1,5,-12,7,83*,0,-9,84*,72,Aptamer quench=7.5
c1ccc(CN(CC2=NCCN2)c2ccccc2)cc1,-3,-6,6,0,0,-3,2,100,
CC12CCC=CC1=C(C=O)C1C2CCC2(C)C(O)CCC12 (stereo unspecified),-1,3,3,nt,0,-14,nt,nt,
CC(C)(C)c1ccc(C2CC2C(=O)N/N=C\c2cc3ccccc3nc2Cl)cc1 (stereo unspecified),2,-12,-4,0,0,-2,nt,nt,
O=C(CCS(=O)(=O)c1ccc(Br)s1)N1CCc2ccccc21,1,-11,-3,0,-1,1,2,98,Aptamer quench=3.6
Cc1ccc2nc(SCC(=O)c3c[nH]c4ccccc34)[nH]c2c1,2,6,-22,58*,1,-5,-1,107,
CC1=NOC(=O)/C1=C/c1ccc(-c2ccc(Cl)cc2)o1,4,nt,43,1,5,20,nt,nt,
C[C@@H]1CN([C@H](C)CO)C(=O)CCCn2nncc2CO[C@@H]1CN(C)S(=O)(=O)c1ccc(-n2cccn2)cc1,-2,nt,4,nt,1,5,nt,nt,
COc1cccc(C(NC(C)=O)c2nc(-c3csc4ccccc34)cs2)c1 (stereo unspecified),1,nt,-1,nt,0,0,nt,nt,
N#CCC(=O)Nc1ccc(C(=O)Nc2cccc(S(=O)(=O)N3CCCC3)c2)cc1,2,nt,-2,nt,-3,-2,nt,nt,
CCN(CC)CCCN(C(=O)c1ccco1)c1nc(-c2ccc(C)cc2)cs1,0,3,0,59*,-1,-1,-13,104,
